High-throughput results deposited in PubChem by Johns Hopkins Ion Channel Center.
Only some compounds are listed: those with a hit (about 3.5% of all), similar ones and a draw of the others.
MrgX1 antagonist: antagonists of human MrgX1 receptor | 310,000 compounds, 1.3% hits | Q96LB2 | AID 588676 | B-score at 10 µM | MRGX1-HEK293 calcium flux, Fluo-4, BAM8-22 antagonism; active compounds read low;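 active = calcium-response B-score plate-corrected more than 3 library SD below zero, starting fluorescence within 5 deviations, no agonist response on first addition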;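 also: peak minus trough fluorescence over baseline after final BAM8-22 challenge near maximal dose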
MrgX1 ag: agonists of human MrgX1 receptor | MrgX1-HEK293 cells, Fluo-4 calcium fluorescence, agonist mode; active compounds read high | B-score at 10 µM | AID 588627 | Q96LB2 | 310,000 compounds, 0.44% hits;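 active = calcium response B-score plate-corrected fluorescence ratio at least 3 library SD, with starting fluorescence B-score inside 5 SD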
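times = overnight plating, then 30 min 37 °C plus 30 min room-temperature dye loading | assay system = stable human MrgX1 HEK293 cell line | input = fifteen thousand cells per well | signal = kinetic calcium dye fluorescence, Fluo-4 NW | dosing = compound delivered in addition one of three | read-out = B-scored fluorescence response ratio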
RGS4 pot: RGS4 potentiation or activation. B-score at 10 µM. 310,000 compounds, 0.92% hits. HEK293 M3R/inducible RGS4, carbachol calcium flux Fluo4; active compounds read low. AID 463111;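 active = B-score of the integrated calcium signal more than 4 SD below the library mean, with starting fluorescence not abnormally high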;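 also: negative B-score means reduced calcium response which marks RGS4 activation or potentiation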
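test system = HEK293 cells with stable M3R and inducible RGS4 | schedule = recording 10 s baseline at 1 Hz, 100 s post-agonist | technique = Fluo4-AM (2 µM) calcium-flux fluorescence, kinetic read | measure = Agonist-evoked peak-minus-minimum fluorescence over baseline, integrated ratio, B score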
MrgX1 PAM: allosterically activates human MrgX1 receptor signaling; Q96LB2; MrgX1-HEK293, Fluo-4 calcium flux, FDSS; active compounds read high; B-score at 10 µM; 310,000 compounds, 0.63% hits; AID 588675;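 active = plate-corrected calcium response at least 3 library SD above typical, normal starting fluorescence, not activating the receptor alone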;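 also: compound read alongside a low EC10 to EC30 dose of BAM8-22 agonist; peak minus trough fluorescence over baseline measured at the second addition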
RGS4 inh: inhibitors of human RGS4; HEK293 M3R/RGS4 inducible, Fluo-4 calcium flux; active compounds read high; triggered by carbachol at its EC20; B-score at 10 µM; AID 463165; 310,000 compounds, 0.45% hits;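 active = B-score, a plate-corrected calcium signal, over three deviations above library mean, with baseline fluorescence within five deviations of library mean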;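 also: RGS4 expression induced by doxycycline in cells with stable M3 receptor; B-score is computed from the integrated fluorescence ratio over baseline after carbachol; higher B-score means a larger calcium signal and so more RGS4 inhibition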
Target sequence (P49798 whole entry, looked up): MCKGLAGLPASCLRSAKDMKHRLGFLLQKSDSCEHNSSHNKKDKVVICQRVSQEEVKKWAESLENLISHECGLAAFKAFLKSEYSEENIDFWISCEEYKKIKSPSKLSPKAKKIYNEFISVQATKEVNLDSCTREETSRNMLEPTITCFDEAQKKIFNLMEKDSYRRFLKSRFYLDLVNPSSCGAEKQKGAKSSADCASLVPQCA
Numbers without * were called inactive; i = inactive; . = not tested or not shown.

SMILES | MrgX1 antagonist | MrgX1 ag | RGS4 pot | MrgX1 PAM | RGS4 inh
CCN(CC)S(=O)(=O)c1ccc(OC(C)C)c(NC(=O)c2c3c(nc4ccccc24)CCN(Cc2ccccc2)C3)c1 | -5* | i | i | i | i
CCn1cc(C(=O)O)c(=O)c2cc(F)c(N3CCN(S(=O)(=O)c4ccc(NC(=O)OC)cc4)CC3)cc21 | i | i | i | i | i
Cc1cc(C)n2nc3nc(N4CCCCC4)nc(-c4ccco4)c3c2n1 | -4.7* | i | i | i | i
O=C(COc1ccccc1)Nc1cc(NC(=O)COc2ccccc2)cc(C(=O)O)c1 | i | i | i | i | i
CN(C(=O)CCNC(=O)Cn1cnc2ccccc2c1=O)c1ccccc1F | i | i | i | i | i
CN(C)S(=O)(=O)c1cccc(-c2nn(-c3ccccc3)cc2/C=C2\SC(=S)NC2=O)c1 | i | i | . | 17* | .
NNC(=O)CNC(=O)c1cccc(Br)c1 | i | i | i | 6.5* | i
O=C(OC(C(=O)NC1CCCCC1)c1ccccc1F)c1ccco1 (stereo unspecified) | i | i | i | i | i
O=C(Nc1nc2cc(Cl)ccc2s1)C1CCCN(S(=O)(=O)c2cccc3cccnc23)C1 (stereo unspecified) | i | i | i | i | i
O=C1OC(Nc2nc(-c3ccc(F)cc3)cs2)c2ccccc21 (stereo unspecified) | i | i | i | i | i
COC(=O)c1cccc(-c2ccc(/C=N/N3C(=O)C4C5C=CC(C6CC56)C4C3=O)o2)c1 (stereo unspecified) | i | i | -9.9* | i | i
COc1ccc(CN(C(=O)c2cc3ccccc3oc2=O)C2CCS(=O)(=O)C2)cc1 (stereo unspecified) | i | i | i | i | i
CC(C)n1cc(CN2CCC(Oc3ccc(C(=O)N4CCCC4)cc3)CC2)cn1 | i | i | i | i | i
Cc1cccc(-n2cnc3cc([N+](=O)[O-])ccc32)c1 | i | i | i | 8.2* | i
Cc1ccc(NC(=O)Nc2c(Cl)cccc2Cl)cn1 | i | i | i | i | i
COc1ccc(-c2ccc3oc(-c4ccc(OC)cc4)c(C#CC4(O)CCCCC4)c3c2)cc1 | i | i | i | i | i
O=C(NCc1cc(F)ccc1F)C1CCC(=O)N(C2CCCCCC2)C1 (stereo unspecified) | i | i | i | i | i
CN(C(=O)C(C)(C)C)c1ccc(OCC(=O)N2CCc3ccccc3C2)cc1 | i | i | -7.4* | i | i
COc1cc(C(=O)NC(=S)NNC(=O)c2ccc3c(c2)OCO3)cc(OC)c1OC | i | 60* | i | i | i
Cc1ccc(N2C(=O)c3ccccc3C2C(=O)c2ccc(C)c(C)c2O)cc1 (stereo unspecified) | i | i | -7* | i | i
CC(C)Cc1nnc(NC(=O)CN2C(=O)NC3(CC(C)CC(C)(C)C3)C2=O)s1 (stereo unspecified) | i | i | i | i | i
Cc1nn(CCOc2ccccc2)c(=O)n1-c1ccc(Cl)cc1 | i | i | i | 11* | i
COc1cc(C(C)=O)ccc1Oc1cc(NN2CCCCC2)c([N+](=O)[O-])cc1[N+](=O)[O-] | i | i | i | i | i
COc1ccc2c(c1)c(C(O)CN1CCN(Cc3ccc4c(c3)OCO4)CC1)c(C)n2C (stereo unspecified) | i | i | i | i | i
COc1ccc(Cn2c(=O)n(Cc3ccco3)c(=N)c3c4c(sc32)COC(C)(C)C4)cc1 | i | i | . | i | .
SMILES | MrgX1 antagonist | MrgX1 ag | RGS4 pot | MrgX1 PAM | RGS4 inh
COc1cccc(NC(=O)CCN2C(=O)C3CC=CCC3C2=O)c1 (stereo unspecified) | i | i | i | i | i
CCCCCNCC(=O)Nc1cccc(C(=O)Nc2cccc(C(F)(F)F)c2)c1 | -7* | i | i | i | i
Cc1ccccc1-n1c(SCc2c(C)noc2C)nnc1-c1c[nH]c2ccccc12 | -4.5* | i | i | i | i
CC(c1ccccc1)N1C(=O)c2ccc(C(=O)Nc3ccc(Br)cc3C(=O)O)cc2C1=O (stereo unspecified) | -11* | i | i | i | i
CC(=O)N1CCN(C2c3cccc4cccc(c34)C2NS(=O)(=O)c2ccccc2)CC1 (stereo unspecified) | i | i | i | i | i
Clc1ccc(CN2CCc3c([nH]c4ccccc34)C2)cc1Cl | -4.6* | i | i | i | i
O=C(CN(Cc1ccco1)S(=O)(=O)c1ccccc1)N/N=C/c1ccccc1C(=O)O | i | i | i | i | i
